From ChEMBL document CHEMBL1921751, “Discovery of small molecules that enhance astrocyte differentiation in rat fetal neural stem cells” (Bioorg Med Chem Lett, 2011)
Calls of active or inactive are those of the source. No cut-off for these calls is given here.

Key:
NSC [1] = experiment: Induction of GFAP mRNA expression in Sprague-Dawley rat embryonic cortex NSC at 5 uM after 1 day by RT-PCR analysis relative to control; format: functional
Procedure, shortened: (§1)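 First-strand cDNA was made from 2 µg total RNA using oligo(dT) primers and RevertAid reverse transcriptase. PCR ran 94 °C 5 min, then 26 cycles of 94 °C, 55–58 °C and 72 °C (0.5 min each), with a final 72 °C extension for 10 min.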

NSC [2] = experiment: Induction of beta3 tubulin mRNA expression in Sprague-Dawley rat embryonic cortex NSC at 5 uM after 1 day by RT-PCR analysis; format: functional, cell-based; procedure, shortened: as §1
NSC [3] = experiment: Induction of S100 mRNA expression in Sprague-Dawley rat embryonic cortex NSC at 5 uM after 1 day by RT-PCR analysis relative to control; format: functional; procedure, shortened: as §1
NSC [4] = experiment: Induction of Sprague-Dawley rat embryonic cortex NSC differentiation assessed as GFAP-positive cells at 5 uM after 4 days by immunocytochemistry analysis relative to control; format: functional
Procedure, shortened: (§2)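 E14 rat cortical NSCs were grown as neurospheres, dissociated and plated on poly-D-lysine in growth-factor-free medium with 2% B27. They received 5 µM compound or 0.05% DMSO at 37 °C, 5% CO2, for 4 days. Cells were fixed in 4% PFA, stained with anti-GFAP or TuJ1 plus Cy3 secondary, and DAPI-counterstained. Positive/DAPI cells in random fields were normalised to control; mean±SEM, n=6, t-test.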

NSC [5] = experiment: Induction of Sprague-Dawley rat embryonic cortex NSC differentiation assessed as TuJ1-positive cells at 5 uM after 4 days by immunocytochemistry analysis; format: functional, cell-based; procedure, shortened: as §2
NSC [6] = experiment: Cytotoxicity against Sprague-Dawley rat embryonic cortex NSC assessed as changes in morphology at 5 uM after 4 days by microscopic analysis; format: cell-based; conditions: 96 h
NSC [7] = experiment: Cytotoxicity against Sprague-Dawley rat embryonic cortex NSC assessed as reduction in nuclei count at 5 uM after 4 days using DAPI staining by fluorescent microscopic analysis; format: cell-based; conditions: 96 h

| SMILES | Activity (NSC [1]) | Activity (NSC [2]) | Activity (NSC [3]) | Activity (NSC [4]) | Activity (NSC [5]) | fold change (FC) (NSC [1]) | fold change (FC) (NSC [3]) | fold change (FC) (NSC [4]) | Activity (NSC [6]) | Activity (NSC [7]) |
| --- | --- | --- | --- | --- | --- | --- | --- | --- | --- | --- |
| O=C(NC(c1ccc(F)cc1)c1nnc(-c2ccccc2)o1)c1ccccc1 (configuration not stated) | Active | inactive | Active | Active | inactive | – | – | – | – | – |
| O=C(Cc1ccccc1)NC(c1ccc(F)cc1)c1nnc(-c2ccccc2)o1 (configuration not stated) | – | inactive | – | – | inactive | 2 | 2 | 2 | – | – |
| O=S(=O)(Cc1ccccc1)NC(c1ccc(F)cc1)c1nnc(-c2ccccc2)o1 (configuration not stated) | Active | inactive | Active | Active | inactive | – | – | – | – | – |
| O=C(Cc1ccccc1)NC(c1ccccc1)c1nnc(-c2ccccc2)o1 (configuration not stated) | – | inactive | – | – | inactive | 2 | 2 | 2 | Non-toxic | Non-toxic |
| CC(C)(C)OC(=O)NC(c1ccc(F)cc1)c1nnc(-c2ccccc2)o1 (configuration not stated) | Active | inactive | Active | Active | inactive | – | – | – | – | – |
| O=S(=O)(NC(c1ccc(F)cc1)c1nnc(-c2ccccc2)o1)c1ccccc1 (configuration not stated) | Active | inactive | Active | Active | inactive | – | – | – | – | – |
